Assay outcomes: PubChem, Johns Hopkins Ion Channel Center
A selection: hits, their analogues and other compounds. The true share with any hit is near 3.8%.
hERG rescue: compounds protecting human hERG from proarrhythmic drug block. Q12809. CHO-hERG, FluxOR thallium flux, dofetilide IC70 present. actives 0.51% (n = 310,000). activation (rescue from dofetilide block), less the hit threshold, % at 10 µM;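 active = activation above the mean of controls blocked by dofetilide plus 5 SD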;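 note: thallium influx through hERG after potassium depolarization seen as dye fluorescence rise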
Kir21 block: blocks the mouse Kir2.1 inward-rectifier potassium channel; B-score at 10 µM; HEK293-Kir2.1, FluxOR thallium flux fluorescence; active compounds read low; actives 0.85% (n = 310,000); P35561;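 active = fluorescence ratio B-score at or below minus 3 SD of library scores, with starting-brightness B-score within 2 SD, cut at about -4.2 in these data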;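 note: channel flux triggered by added potassium and thallium sulfate stimulus; B-score of peak minus minimum fluorescence over baseline after thallium stimulus; more negative B-score means stronger Kir2.1 block with less thallium influx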
KCNQ1 inh: blocks the human KCNQ1 potassium channel; P51787; CHO-K1 KCNQ1, FluxOR thallium flux fluorescence; active compounds read high; B-score at 10 µM; actives 1.3% (n = 310,000);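 active = compounds whose thallium flux B-score, printed positive for inhibition, exceeds three library SD while starting fluorescence stays within three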;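 note: channel opened by potassium depolarization with thallium stimulus after 20 min compound exposure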
KCNQ1 act: potentiators or activators of human KCNQ1 potassium channel; CHO-K1 KCNQ1, thallium flux FluxOR fluorescence; active compounds read high; P51787; B-score at 10 µM; actives 0.35% (n = 310,000);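 active = fluorescence ratio B-score, a plate-corrected score, at least three library SD, with initial intensity B-score within 5 SD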
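Assay system: CHO-K1 cells stably expressing KCNQ1. Medium: assay buffer for compound exposure, DMSO matched across wells. Timing: 37 °C overnight plating, 90-min dark dye load, 20-min compound pretreatment. Signal: kinetic FluxOR fluorescence, 10 s baseline plus 110 s post-stimulus.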
KCNK9 block: human KCNK9 channel inhibition; AID 488922; HEK293 KCNK9, FluxOR thallium flux fluorescence; active compounds read low; B-score at 10 µM; Q9NPC2; actives 1.2% (n = 310,000);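 active = ratio B-score over 3 SD below the library mean, with starting fluorescence within 5 SD of its mean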;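 note: negative B-score means less thallium flux so channel inhibition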
Target sequence (Q9NPC2 whole entry, looked up): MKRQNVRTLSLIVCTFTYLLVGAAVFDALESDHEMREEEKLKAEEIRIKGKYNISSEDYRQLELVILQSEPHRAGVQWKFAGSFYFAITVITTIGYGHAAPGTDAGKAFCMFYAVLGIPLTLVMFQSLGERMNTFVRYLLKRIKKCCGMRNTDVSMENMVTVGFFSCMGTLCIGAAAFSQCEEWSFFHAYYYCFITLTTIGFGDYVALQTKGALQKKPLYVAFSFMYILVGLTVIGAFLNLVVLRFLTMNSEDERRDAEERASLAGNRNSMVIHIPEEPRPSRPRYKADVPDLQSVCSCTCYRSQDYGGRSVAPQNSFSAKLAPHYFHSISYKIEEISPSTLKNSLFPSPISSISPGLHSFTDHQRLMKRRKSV
KCNK3 inh: human KCNK3 channel inhibition, primary screen; O14649; CHO-KCNK3 thallium flux, FluxOR fluorescence; active compounds read low; B-score at 10 µM; actives 0.84% (n = 340,000);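 active = B-score under library mean minus 4 SD, starting fluorescence ratio at most library mean plus 5 SD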;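 note: more negative B-score means stronger inhibition of thallium flux through KCNK3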
KCNK9 inh conf: human KCNK9 inhibitor confirmation. AID 492992. inhibition, % at 10 µM. actives 43% (n = 4,900). HEK293 KCNK9 cells, FluxOR thallium flux fluorescence. shares compounds with KCNK9 block;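 active = thallium signal inhibited by more than 5 SD of the compound-free buffer control wells, on both duplicate plates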
Kir21 sel: mouse Kir2.1 off-target activity of KCNK9 modulators | shares compounds with KCNK9 block | actives 4% (n = 4,900) | inhibition, % at 10 µM | Kir2.1 cells, FluxOR thallium flux fluorescence | AID 492993;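 active = thallium signal drop more than 5 SD beyond the mean of the no-compound control wells, seen in both duplicate plates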;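 note: signal is fluorescence rise after thallium addition divided by baseline fluorescence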
KCNK9 uninduced: second counter-screen for KCNK9 modulators: effect in non-induced cells | shares compounds with KCNK9 block | non-induced KCNK9-HEK293, FluxOR thallium flux | inhibition, % at 10 µM | actives 40% (n = 4,900);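 active = thallium signal drop beyond 5 SD of the untreated control mean, on both duplicate plates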
A number is an active result; . = inactive; / = no result shown.

SMILES	hERG rescue	Kir21 block	KCNQ1 inh	KCNQ1 act	KCNK9 block	KCNK3 inh	KCNK9 inh conf	Kir21 sel	KCNK9 uninduced
COc1ccc(NC(=O)N2Cc3ccccc3CC2C(=O)NC(C)(C)C)cc1 (configuration not stated)	.	.	.	.	.	.	/	/	/
CCn1nnc(NC(=S)NC(=O)c2ccc(-c3cccc(Cl)c3)o2)n1	.	.	.	.	.	.	/	/	/
CSc1ccccc1NC(=O)CSCc1ccc(C)cc1	.	-5.07	.	.	.	.	.	.	.
COc1ccc(-c2nc3ccccc3nc2-c2ccc(OC)c(OC)c2)cc1OC	.	.	.	.	.	.	/	/	/
COc1ccc(NC(=O)CSc2n[nH]c(C)c2[N+](=O)[O-])cc1	.	.	.	.	.	.	/	/	/
O=C(NC1CCCCCC1)c1cc(-c2ccccn2)nc2ccccc12	.	.	.	.	.	.	/	/	/
COc1ccccc1N1CCN(c2nc(C)nc3c2oc2ccccc23)CC1	.	.	.	.	-14.3	-9.01	.	.	32.0%
COc1cccc(NC(=S)NNC(=O)c2ccccc2OC(F)F)c1	.	.	.	.	.	.	/	/	/
COc1ccc(S(=O)(=O)Nc2ccccc2)cc1	.	.	.	.	.	.	/	/	/
O=C(COC(=O)c1ccc(S(=O)(=O)N2CCCC2)cc1)Nc1ccccc1	/	/	/	/	/	.	/	/	/
O=C(N/N=C/c1c[nH]c2ccc(Br)cc12)c1ccn(Cc2ccc(Cl)cc2)n1	.	.	.	.	-15	.	49%	.	.
Cc1ccc(CSCC(=O)NCCc2ccccc2)cc1	.	.	.	.	.	.	.	.	.
O=S(=O)(c1cccc(Br)c1)N1CCN(c2ncnc3scc(-c4ccccc4)c23)CC1	/	/	/	/	/	.	/	/	/
O=C(c1cc(S(=O)(=O)N2CCOCC2)c(Cl)cc1Cl)N1CCCCC1CO (configuration not stated)	.	.	.	.	.	.	/	/	/
Cc1ccc(-c2noc(CN(C(=O)C(c3ccccc3)c3ccccc3)C(C)C)n2)cc1	.	.	.	.	-12	.	40%	.	33%
COc1ccccc1OCC(=O)n1cc(C(=O)c2cc(Cl)cc(Cl)c2O)cn1	.	.	.	.	.	.	/	/	/
Cc1ccc(C)c(NS(=O)(=O)c2cc(C(=O)N3CCc4ccccc4C3)ccc2Cl)c1	.	.	.	.	-17	.	57%	.	36%
Cc1cc(C)cc(Nc2c3c(nc4ncnn24)CCC3)c1	.	.	.	.	.	.	/	/	/
CN(C)CC/C=C1\c2ccc(F)cc2Sc2cc(F)c(Cl)cc21	.	.	.	.	.	.	.	45%	.
c1csc(C(c2nnnn2C2CCCCC2)N2CCCC3(CCCCC3)C2)c1 (configuration not stated)	.	.	.	.	.	.	/	/	/
COc1ccc(NC(=O)CCCn2c(=O)c3sccc3n(Cc3ccccc3)c2=O)cc1	.	.	.	.	.	.	/	/	/
O=C(CCc1nc2cccnc2n1Cc1ccccc1)N1CCOCC1	.	.	.	.	.	.	/	/	/
Cc1cccc(-n2nc(C(=O)c3ccco3)cc(-c3nc4ccccc4[nH]3)c2=N)c1	.	.	10	.	.	.	.	.	.
CN(CC(=O)Nc1cccc(F)c1)C(=O)CCSc1ccc(F)cc1	.	.	.	.	.	.	/	/	/
O=C(Nc1ccccc1)c1ccccc1OS(=O)(=O)c1ccccc1	.	.	.	.	.	.	/	/	/
SMILES	hERG rescue	Kir21 block	KCNQ1 inh	KCNQ1 act	KCNK9 block	KCNK3 inh	KCNK9 inh conf	Kir21 sel	KCNK9 uninduced
Cc1ccc(S(=O)(=O)N2CCN(C3CC(=O)N(CCc4ccccc4)C3=O)CC2)cc1C (configuration not stated)	.	.	.	.	.	.	.	.	.
Cc1ccc(C)c(N2CCN(C(=O)CCc3nc(-c4ccccc4)no3)CC2)c1	/	/	/	/	/	.	/	/	/
Cc1cccc(Oc2ccc(S(=O)(=O)N3CCCCC3)cc2N)c1	.	.	.	.	-10	.	50%	.	31%
O=C1ON=C(c2ccccc2)/C1=C/c1ccc(O)cc1	.	-6.8	.	.	.	.	.	.	.
Cc1c(CCO)c(=O)[nH]n1S(=O)(=O)c1ccccc1	.	.	.	.	.	.	/	/	/
COc1cccc(-c2nnc(SCC(=O)Nc3ccc4c(c3)OCCO4)n2Cc2ccco2)c1	.	.	.	.	-16	.	64%	.	37%
CCOc1ccc(-n2c(N)c(-c3nc4ccccc4[nH]3)sc2=S)cc1	.	.	.	.	.	.	/	/	/
COc1ccc2oc(=O)c(-c3csc(Nc4cccc(O)c4)n3)cc2c1	.	.	11	.	-15	.	65.5%	.	28.5%
CCOc1ccc(Nc2nc(N3CCCC3)nc(N3CCN(c4ccc(OC)cc4)CC3)n2)cc1	.	.	.	.	.	.	/	/	/
CCCCN(C)C(=O)c1cccc(OC2CCN(CC(C)(C)C)CC2)c1	.	.	.	.	-12	.	.	.	.
Cc1cc2cc(CN(Cc3cccs3)C(c3nnnn3C(C)(C)C)C(C)C)c3nnnn3c2cc1C (configuration not stated)	.	.	.	.	-9.8	.	59%	.	49%
CCOc1ccc(OCc2ccc(C(=O)N3CCCC(C)C3)cc2)cc1 (configuration not stated)	.	.	.	.	.	.	.	.	.
CC1(CCC(=O)N2CCCC(Nc3ccc(F)cc3)C2)CC1 (configuration not stated)	.	-6.1	.	.	.	.	.	.	.
O=C(N/N=C/c1cccnc1)c1cc(-c2ccccc2)nc2ccccc12	.	.	.	.	.	.	/	/	/
CC(C)(C)c1cc(CCC(=O)NN)cc(C(C)(C)C)c1O	.	.	.	.	.	.	/	/	/
CC1Cc2ccccc2N1Cc1ccc([N+](=O)[O-])cc1 (configuration not stated)	.	.	.	.	.	.	/	/	/
Cc1cc(NC(=O)CSCC(=O)Nc2cc(Cl)ccc2N2CCN(C)CC2)no1	/	/	/	/	/	.	/	/	/
Cc1ccc(-c2nnc3c(C(F)(F)F)nc4ccccc4n23)cc1	.	.	.	.	.	.	/	/	/
CC(C)N(C(=O)c1nn(C)c2c1CSc1ccccc1-2)C1CCCCC1	.	.	8	.	-10	.	34%	.	.
C/C(=N\NC(=O)c1cccc(S(=O)(=O)N2CCCC2)c1)c1ccccc1F	.	.	.	.	.	.	/	/	/
